The results in this text go back to paper PMC10262665 (Science (New York, N.Y.), 2023).

The target in test [1] is PGAM1 (Homo sapiens, UniProt P18669). As to the kind of experiment: MIDAS protein-metabolite interaction screen. It is filed as binding. To be noted: significant PMI Q < 0.01. In outline:
(§1)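 Purified protein is separated from a defined metabolite library by a semipermeable dialysis membrane that passes metabolites but not protein, then incubated to relative equilibrium. Protein is denatured and removed. Metabolites in both chambers are quantified by flow injection analysis–MS, with methods optimized for each pool. The between-chamber fold change is normalized and corrected for nonspecific interactions.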

Test [2] has as its target T1, PGAM2 (Homo sapiens, UniProt P15259).
T1 sequence (P15259 1-253): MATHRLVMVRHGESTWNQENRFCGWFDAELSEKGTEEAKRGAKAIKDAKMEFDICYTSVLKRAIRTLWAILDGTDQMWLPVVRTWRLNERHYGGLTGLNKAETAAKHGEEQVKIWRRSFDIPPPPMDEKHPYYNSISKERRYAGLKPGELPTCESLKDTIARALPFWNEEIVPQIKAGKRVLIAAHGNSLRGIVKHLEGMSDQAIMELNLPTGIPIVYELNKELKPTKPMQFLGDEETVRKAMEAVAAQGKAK
As to the kind of experiment: MIDAS protein-metabolite interaction screen. It is filed as binding. To be noted: significant PMI Q < 0.01. The essentials:
as §1

Test [3] addresses GAPDH (Homo sapiens, UniProt P04406). Description: MIDAS protein-metabolite interaction screen. It is filed as binding. To be noted: significant PMI Q < 0.01.
Test [4] concerns the target ENO2 (Homo sapiens, UniProt P09104). Description: Differential scanning fluorimetry. It is filed as binding. To be noted: DSF, ENO2. Background: DSF heats the sample and reads unfolding from a dye or from intrinsic fluorescence.
For test [5], the target named is ENO1 (Homo sapiens, UniProt P06733). As to the kind of experiment: Differential scanning fluorimetry. The note with it: DSF, ENO1. It is filed as binding.
Chain of ENO1 (P06733 whole entry): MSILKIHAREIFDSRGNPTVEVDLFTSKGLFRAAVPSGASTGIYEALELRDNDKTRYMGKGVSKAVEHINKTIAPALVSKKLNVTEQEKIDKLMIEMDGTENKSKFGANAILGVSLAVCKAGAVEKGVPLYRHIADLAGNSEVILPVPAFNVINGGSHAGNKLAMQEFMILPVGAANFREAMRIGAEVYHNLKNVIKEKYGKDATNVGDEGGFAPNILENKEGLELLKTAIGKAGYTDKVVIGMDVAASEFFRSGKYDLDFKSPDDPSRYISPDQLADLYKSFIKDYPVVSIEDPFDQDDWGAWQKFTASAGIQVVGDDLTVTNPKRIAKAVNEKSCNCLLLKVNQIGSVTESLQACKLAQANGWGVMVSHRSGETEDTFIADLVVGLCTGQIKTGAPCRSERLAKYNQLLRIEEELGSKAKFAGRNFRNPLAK
Test [6] addresses T2, LDHA (Homo sapiens, UniProt P00338). As to the kind of experiment: LDH enzyme activity assay. It is filed as biochemical. The note with it: for inhibition of LDHA enzyme activity: in vitro; for IC50: LDHA enzyme activity, acyl-CoAs. The essentials:
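LDH isoform activity measured in vitro with test metabolites (adenosine nucleotides, CoA and acyl-CoAs) over a concentration range. IC50 is derived from the inhibition curves. Mode of inhibition is assessed against NAD and lactate.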

In test [7] the test system is H9c2 rat cardiomyoblasts. Description: 13C-lactate metabolic tracing into pyruvate. It is filed as cell-based.
In test [8] the test system is H9c2 rat cardiomyoblasts. Description: 13C-glucose metabolic tracing into lactate. It is filed as cell-based. The note with it: for labeling of lactate from 13C-glucose: BSA-conjugated palmitate vs BSA.
The target in test [9] is LDHB (Homo sapiens, UniProt P07195). As to the kind of experiment: MIDAS protein-metabolite interaction screen. The note with it: significant PMI Q < 0.01. It is filed as binding. In outline:
as §1

The target in test [10] is T2, LDHA. Description: MIDAS protein-metabolite interaction screen. The note with it: significant PMI Q < 0.01. It is filed as binding. The essentials: as §1
Test [11] has as its target T3, Sestrin2 (Homo sapiens, UniProt P58004).
T3 sequence (P58004 1-480): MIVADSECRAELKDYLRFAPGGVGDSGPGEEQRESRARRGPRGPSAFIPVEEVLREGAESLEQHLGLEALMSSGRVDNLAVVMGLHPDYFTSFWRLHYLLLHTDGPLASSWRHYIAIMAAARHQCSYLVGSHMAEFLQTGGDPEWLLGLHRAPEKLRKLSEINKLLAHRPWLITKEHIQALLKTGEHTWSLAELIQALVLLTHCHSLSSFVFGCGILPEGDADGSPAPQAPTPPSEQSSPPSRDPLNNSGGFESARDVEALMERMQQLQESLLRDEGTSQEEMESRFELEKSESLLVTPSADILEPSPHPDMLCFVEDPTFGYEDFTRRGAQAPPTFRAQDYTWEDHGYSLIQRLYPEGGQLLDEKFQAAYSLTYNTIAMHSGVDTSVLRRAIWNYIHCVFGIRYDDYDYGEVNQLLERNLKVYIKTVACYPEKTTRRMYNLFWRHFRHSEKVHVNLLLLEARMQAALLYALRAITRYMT
Description: MIDAS protein-metabolite interaction screen. It is filed as binding. To be noted: significant PMI Q < 0.01. In outline:
as §1

Setting [12] is: dimethylated fatty acid analogs.

Chain of PGAM1 (P18669 whole entry): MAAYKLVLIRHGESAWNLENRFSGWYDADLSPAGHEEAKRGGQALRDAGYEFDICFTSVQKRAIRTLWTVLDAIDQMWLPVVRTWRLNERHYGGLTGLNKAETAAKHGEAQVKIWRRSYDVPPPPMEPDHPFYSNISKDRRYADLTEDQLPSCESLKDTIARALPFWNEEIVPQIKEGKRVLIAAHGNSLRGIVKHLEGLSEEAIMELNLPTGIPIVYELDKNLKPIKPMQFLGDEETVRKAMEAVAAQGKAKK
Chain of LDHB (P07195 whole entry): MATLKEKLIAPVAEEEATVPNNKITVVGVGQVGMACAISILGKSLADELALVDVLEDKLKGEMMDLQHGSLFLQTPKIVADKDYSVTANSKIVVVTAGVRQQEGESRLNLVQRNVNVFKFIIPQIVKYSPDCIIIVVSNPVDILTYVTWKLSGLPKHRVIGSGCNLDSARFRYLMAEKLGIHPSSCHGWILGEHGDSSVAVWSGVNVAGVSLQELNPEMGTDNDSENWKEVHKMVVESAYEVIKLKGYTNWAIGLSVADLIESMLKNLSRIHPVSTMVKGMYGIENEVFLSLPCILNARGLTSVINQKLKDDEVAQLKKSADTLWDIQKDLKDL
Chain of GAPDH (P04406 whole entry): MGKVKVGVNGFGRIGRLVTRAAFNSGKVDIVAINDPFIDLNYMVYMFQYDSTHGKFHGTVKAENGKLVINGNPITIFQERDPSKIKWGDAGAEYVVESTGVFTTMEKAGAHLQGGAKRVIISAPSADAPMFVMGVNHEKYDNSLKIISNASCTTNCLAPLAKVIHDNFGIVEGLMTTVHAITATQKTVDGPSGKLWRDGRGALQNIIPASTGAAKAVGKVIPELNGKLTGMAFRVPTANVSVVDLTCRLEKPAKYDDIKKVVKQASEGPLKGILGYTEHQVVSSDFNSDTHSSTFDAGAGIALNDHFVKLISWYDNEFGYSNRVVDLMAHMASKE
Chain of ENO2 (P09104 whole entry): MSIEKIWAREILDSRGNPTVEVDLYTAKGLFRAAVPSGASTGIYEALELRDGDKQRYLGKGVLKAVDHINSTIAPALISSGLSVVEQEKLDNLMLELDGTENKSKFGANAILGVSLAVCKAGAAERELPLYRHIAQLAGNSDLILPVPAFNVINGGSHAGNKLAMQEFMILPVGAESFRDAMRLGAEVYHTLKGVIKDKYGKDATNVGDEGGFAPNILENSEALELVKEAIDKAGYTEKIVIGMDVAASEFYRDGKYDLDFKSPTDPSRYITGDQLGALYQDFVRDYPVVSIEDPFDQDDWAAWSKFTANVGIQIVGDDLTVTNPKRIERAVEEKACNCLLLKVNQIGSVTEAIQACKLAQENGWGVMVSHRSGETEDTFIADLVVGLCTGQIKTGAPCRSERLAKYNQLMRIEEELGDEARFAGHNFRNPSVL

Consider `O=C(O)[C@H](O)COP(=O)(O)O` [3PG, 3-phosphoglycerate], for which the MIDAS protein-metabolite interaction entry in test [1] and in [2] was “interacted” in each case.
Consider `CC(O)(CC(=O)O)CC(=O)SCCNC(=O)CCNC(=O)[C@H](O)C(C)(C)COP(=O)(O)OP(=O)(O)OC[C@H]1O[C@@H](n2cnc3c(N)ncnc32)[C@H](O)[C@@H]1OP(=O)(O)O` (stereo partly shown) [HMG-CoA, 3-hydroxy-3-methylglutaryl-CoA], for which the MIDAS protein-metabolite interaction result in [3] is on record as “interacted”.
Take `O=C(O)C(COP(=O)(O)O)OP(=O)(O)O` (stereo not shown) [2,3-BPG, 2,3-bisphosphoglycerate]: the MIDAS protein-metabolite interaction entry in test [1], in test [2] and in test [3] was “interacted” throughout.
`N[C@@H](Cc1ccc(OP(=O)(O)O)cc1)C(=O)O` [phosphotyrosine]: the “thermal stabilization of protein upon ligand binding” value (“thermal stabilization” below) in [4] and in [5] was “not” each time.
For the molecule `CCCCCCCCCCCCCCC(C)(C)C(=O)SCCNC(=O)CCNC(=O)C(O)C(C)(C)COP(=O)(O)OP(=O)(O)OCC1OC(n2cnc3c(N)ncnc32)C(O)C1OP(=O)(O)O` (stereo not shown) [DiMePal-CoA, reference compound], in test [6], the “inhibition of LDHA enzyme activity” value is “inhibited”.
`CCCCCCCC/C=C\CCCCCCCC(=O)SCCNC(=O)CCNC(=O)[C@H](O)C(C)(C)COP(=O)(O)OP(=O)(O)OC[C@H]1O[C@@H](n2cnc3c(N)ncnc32)[C@H](O)[C@@H]1OP(=O)(O)O` [C18:1-CoA, oleoyl-CoA]: in test [6], the IC50 (usually the concentration at which inhibition is half-maximal) was ~1 µM.
In the case of `CC(C)(CO[P@@](=O)(O)O[P@@](=O)(O)OC[C@H]1O[C@@H](n2cnc3c(N)ncnc32)[C@H](O)[C@@H]1OP(=O)(O)O)[C@@H](O)C(=O)NCCC(=O)NCCSC(=O)CC(=O)O` [malonyl-coenzyme A], the MIDAS protein-metabolite interaction entry in test [3] is recorded as “interacted”.
`O=C(O)[C@@H](CO)OP(=O)(O)O` [2PG, 2-phosphoglycerate]: the Kd in test [4] (read-out: apparent dissociation constant (KD app)) came out at 289 µM; in [5] (read-out: apparent dissociation constant (Kd app)) it was 298 µM.
As to phosphate, the “thermal stabilization” value in [4] and in test [5] was “not” throughout.
Consider `CCCCCCCCCCCCCCCCC(C)(C)C(=O)O` [DiMeSte, 2,2-dimethyl-stearate, reference compound], for which the 13C-lactate tracing result in test [7] (setting [12]) is “inhibited”. Also, in test [8] (setting [12]), the 13C-glucose tracing result was “inhibited”.
Consider `C=C(OP(=O)(O)O)C(=O)O` [PEP, phosphoenolpyruvate], for which the MIDAS protein-metabolite interaction entry in test [1] and in [2] was “interacted” in each case.
With `N[C@@H](CO)C(=O)O` [serine], the “thermal stabilization” value in [4] and in test [5] was “not” throughout.
For the molecule `NC(=O)c1ccc[n+]([C@@H]2O[C@H](COP(=O)([O-])OP(=O)(O)OC[C@H]3O[C@@H](n4cnc5c(N)ncnc54)[C@H](O)[C@@H]3O)[C@@H](O)[C@H]2O)c1` [NAD, nicotinamide adenine dinucleotide], the MIDAS protein-metabolite interaction entry in [9] is reported as “interactions”; in [3], “interacted”; in test [10], “interactions”.
On to `CCCCCC(=O)OCC(COP(=O)(O)OC1C(O)C(O)C(OP(=O)(O)O)C(OP(=O)(O)O)C1O)OC(=O)CCCCC` (stereo not shown) [PIP2, phosphatidylinositol-4,5-bisphosphate C-6], for which, in test [2], the MIDAS protein-metabolite interaction entry is “interacted”.
Turning to `CCCCCCCCCCCCCCCCCCCC(=O)SCCNC(=O)CCNC(=O)[C@H](O)C(C)(C)COP(=O)(O)OP(=O)(O)OC[C@H]1O[C@@H](n2cnc3c(N)ncnc32)[C@H](O)[C@@H]1OP(=O)(O)O` [C20:0-CoA, arachidoyl-CoA], the IC50 in test [6] is ~1 µM.
Turning to `Nc1ncnc2c1ncn2[C@@H]1O[C@@H]2COP(=O)(O)O[C@H]2[C@H]1O` [cAMP, cyclic adenosine monophosphate], in [3], the MIDAS protein-metabolite interaction entry is listed as “interacted”.
In the case of `NC(=O)C1=CN([C@@H]2O[C@H](COP(=O)(O)OP(=O)(O)OC[C@H]3O[C@@H](n4cnc5c(N)ncnc54)[C@H](O)[C@@H]3O)[C@@H](O)[C@H]2O)C=CC1` [NADH], the MIDAS protein-metabolite interaction entry in [9] and in test [10] was “interactions” in each case.
Consider `O=C(O)CC(=O)C(=O)O` [oxaloacetate], for which the MIDAS protein-metabolite interaction result in test [9] and in test [10] was “interactions” each time.
With `CC(C)C[C@H](N)C(=O)O` [leucine], in test [11], the MIDAS protein-metabolite interaction entry is “most enriched interactors”.
For `O=P(O)(O)O[C@@H]1[C@H](O)[C@H](O)[C@@H](OP(=O)(O)O)[C@H](OP(=O)(O)O)[C@H]1O` [inositol-1,4,5-trisphosphate], the MIDAS protein-metabolite interaction entry in test [1] and in test [3] was “interacted” in each case.
In the case of `CCCCCCCCCCCC(=O)SCCNC(=O)CCNC(=O)[C@H](O)C(C)(C)COP(=O)(O)OP(=O)(O)OC[C@H]1O[C@@H](n2cnc3c(N)ncnc32)[C@H](O)[C@@H]1OP(=O)(O)O` [C12:0-CoA, lauroyl-CoA], in test [6], the IC50 was > 100 µM.
With `CCC/C=C/C/C=C/C=C/C=N/NN=O` [triacsin C, reference compound], the “effect on palmitate-mediated inhibition of pyruvate labeling” value in test [7] (13C-lactate tracing in presence of palmitate) is “prevented”. The “effect on palmitate-mediated inhibition of lactate labeling” value in test [8] (13C-glucose tracing in presence of palmitate) was “prevented”.
For the molecule `CCCCCCCCCCCCCCCC(=O)O` [Palmitate, palmitate], the “pyruvate labeling from 13C-lactate” value in [7] (Ldha−/− H9c2 cells) and in test [7] (Ldha−/−Ldhb−/− H9c2 cells) was “unaffected” in each case. For the same molecule, the “generation of m+3 pyruvate from 13C-lactate” value in [7] (Ldhb−/− H9c2 cells) and in test [7] (WT H9c2 cells) was “blunted” throughout. The “labeling of lactate from 13C-glucose” value in test [8] (Ldhb−/− H9c2 cells) and in [8] (WT H9c2 cells) was “decreased” in each case.
Take `NC(=O)c1ccc[n+]([C@@H]2O[C@H](COP(=O)([O-])O)[C@@H](O)[C@H]2O)c1` [nicotinamide mononucleotide]: the MIDAS protein-metabolite interaction result in [9] and in test [10] was “interactions” each time.
`Cc1cc2nc3c(=O)[nH]c(=O)nc-3n(C[C@H](O)[C@H](O)[C@H](O)COP(=O)(O)OP(=O)(O)OC[C@H]3O[C@@H](n4cnc5c(N)ncnc54)[C@H](O)[C@@H]3O)c2cc1C` [flavin adenine dinucleotide]: the MIDAS protein-metabolite interaction entry in [9] and in test [10] was “interactions” in each case.
In the case of `CCCCCC(=O)OCC(COP(=O)(O)OC1C(O)C(OP(=O)(O)O)C(OP(=O)(O)O)C(OP(=O)(O)O)C1O)OC(=O)CCCCC` (stereo not shown) [PIP3, phosphatidylinositol-3,4,5-trisphosphate C-6], the MIDAS protein-metabolite interaction entry in test [2] is recorded as “interacted”.
As to `CC[C@H](C)[C@H](N)C(=O)O` [isoleucine], in test [11], the MIDAS protein-metabolite interaction result is listed as “most enriched interactors”.
In the case of `CN(CC(=O)O)C(=N)NP(=O)(O)O` [creatine-phosphate], in test [3], the MIDAS protein-metabolite interaction result is “interacted”.
For `CC(C)(COP(=O)(O)OP(=O)(O)OC[C@H]1O[C@@H](n2cnc3c(N)ncnc32)[C@H](O)[C@@H]1OP(=O)(O)O)[C@@H](O)C(=O)NCCC(=O)NCCS` [CoA, coenzyme A], the “inhibition of LDHA enzyme activity” value in [6] is reported as “Neither”.
As to `CSCC[C@H](N)C(=O)O` [methionine], the MIDAS protein-metabolite interaction entry in test [11] was “most enriched interactors”.
